Key:
P. falciparum W2 = settings: read-out: IC50 against P. falciparum W2; cultured malaria parasites; cited from earlier work
falcipain-2 = settings: read-out: IC50 against falcipain-2; cited from earlier work
[1] = DPPH radical scavenging assay; settings: 37 °C, 30 min, 517 nm, n = 3
Summary of the method: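 Ethanolic DPPH (300 µM before mixing) was combined with test solution (0.5 mg/mL before mixing) and held at 37 °C for 30 min, then read at 517 nm. % radical scavenging was taken relative to a DMSO control. IC50 is the concentration removing 50% of the initial DPPH, fitted by kinetics software. N-acetyl-L-cysteine standard; 3 replicates.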

Cytotoxicity assay = assay type: cell-based; settings: human, HeLa cells
Summary of the method: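 HeLa cells grown in DMEM with 5 mM L-glutamine, 10% FBS and penicillin/streptomycin/fungizone, then exposed to the test agent for 24 h in 96-well plates. A resazurin reagent was added and the resorufin formed by surviving cells was read by fluorescence (Ex 560/Em 590). Triplicate wells; emetine as positive control.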

HIV-1 IN = settings: by chelating the active site Mg2+ cofactor; cited from earlier work
T.b. brucei = assay: Trypanosoma brucei assay; assay type: cell-based; settings: 48 h, read-out: Antitrypanosomal IC50
Summary of the method: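 In vitro T. b. brucei cultures in 96-well plates were exposed to the test agent for 48 h; the extract was screened at 25 µg/mL unless otherwise stated. Surviving parasites were counted by adding a resazurin reagent and reading resorufin fluorescence (Ex 560/Em 590). Pentamidine reference; triplicate wells; IC50 from dose-response data.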

Trypanosoma brucei = settings: cited from earlier work

**Q.** What does the source list for `O=C(O)c1c(O)ccc(O)c1O` [2,3,6-trihydroxy benzoic acid]?
**A.** IC50 (P. falciparum W2): 16.5 ± 0.47 µM; IC50 (falcipain-2): 35.4 ± 22.4 µM

**Q.** Which IC50 (P. falciparum W2) does the source give for `COC(=O)c1c(O)ccc(O)c1O` [2,3,6-trihydroxy methyl benzoate] here?
**A.** 13 ± 1.63 µM

**Q.** What about the IC50 (falcipain-2) of the same compound?
**A.** 6.09 ± 0.87 µM

**Q.** For `CC(=O)N[C@@H](CS)C(=O)O` [N-acetyl-L-cysteine], which “Antioxidant IC50” value [1] is on record?
**A.** 14.1 ± 0.1 µg/mL

**Q.** Which IC50 at 24 h (Cytotoxicity assay) does the source give for `CC[C@H]1CN2CCc3cc(OC)c(OC)cc3[C@@H]2C[C@@H]1C[C@H]1NCCc2cc(OC)c(OC)cc21` [emetine] here?
**A.** 0.045 ± 0.01 µM

**Q.** With `COC(=O)c1cc(O)c(O)c(O)c1` [methyl gallate, Methyl gallate] as the compound, how does the “HIV-1 IN inhibition” value (HIV-1 IN) read?
**A.** inhibits HIV-1 IN

**Q.** For `N=C(N)c1ccc(OCCCCCOc2ccc(C(=N)N)cc2)cc1` [pentamidine], which IC50 (T.b. brucei) is on record?
**A.** 0.000782 ± 6e-06 µM

**Q.** Which “activity against Trypanosoma brucei” value (Trypanosoma brucei) does the source give for epigallocatechin-3-gallate here?
**A.** active against Trypanosoma brucei

Source: publication PMC11303703 (Scientific Reports, 2024)
